Values after ≈ are worked out from the molar mass of the structure shown.
Tested on: Salmonella typhimurium
Experiment: Mutagenic activity in Salmonella typhimurium TA102 at 0.312 to 5 mg/plate measured after incubation of upside down for 48 hrs in presence of liver S9 mixture
Assay type: toxicity, organism-based
Conditions: salmonella enterica subsp. enterica serovar typhimurium, s9, 48 h
Method in brief: (§1)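 Plate incorporation trial (Trial I) with histidine-dependent auxotrophs. Revertant colonies are counted against the concurrent vehicle control. Each dose and each control, including negative, vehicle and positive reference mutagens, run in triplicate plates.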
In the case of `CCC(C)COC(=O)Nc1nc(=O)n([C@@H]2O[C@H](C)[C@@H](O)[C@H]2O)cc1F` (some centres undefined), the Activity is reported as “Non-toxic”.

Tested on: Salmonella typhimurium
Experiment: Mutagenic activity in Salmonella typhimurium TA100 at 0.312 to 5 mg/plate measured after incubation of upside down for 48 hrs in absence of liver S9 mixture
Assay type: toxicity, organism-based
Conditions: salmonella enterica subsp. enterica serovar typhimurium
Method in brief: as §1
With `CCC(C)COC(=O)Nc1nc(=O)n([C@@H]2O[C@H](C)[C@@H](O)[C@H]2O)cc1F` (some centres undefined) the Activity was “Non-toxic”.

Tested on: Salmonella typhimurium
Experiment: Mutagenic activity in Salmonella typhimurium TA1535 at 0.312 to 5 mg/plate preincubated for 20 mins before addition in absence of liver S9 mixture
Assay type: toxicity, organism-based
Conditions: salmonella enterica subsp. enterica serovar typhimurium
Method in brief: (§2)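 Pre-incubation trial (Trial II) with histidine-dependent auxotrophs. Test solution is pre-incubated with bacterial suspension and S9 mix (10% v/v) or substitution buffer before plating on selective agar. Revertant colonies are counted against the concurrent vehicle control. Triplicate plates per dose and per control (negative, vehicle, positive reference mutagens).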
With `CCC(C)COC(=O)Nc1nc(=O)n([C@@H]2O[C@H](C)[C@@H](O)[C@H]2O)cc1F` (some centres undefined) the Activity was “Non-toxic”.

Tested on: MCF7
Experiment: Cytotoxicity against human MCF7 cells after 3 days MTT assay
Assay type: functional, cell-based
Conditions: MCF7, 72 h
Method in brief: (§3)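 Cells held as monolayers in DMEM with 10% supplement. Seeded in 96-well plates on day 0 at densities set by doubling time: 1 × 10⁴/mL for HeLa and NCI-69, 2 × 10⁴/mL for MCF-7, 3 × 10⁴/mL for PZ-HPV-7. Five dilutions (10⁻⁸–5 × 10⁻⁶ mol/l), freshly prepared, added for 72 h. Growth read by MTT (succinate dehydrogenase activity); IC50 derived.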
With `CCC(C)COC(=O)Nc1nc(=O)n([C@@H]2O[C@H](C)[C@@H](O)[C@H]2O)cc1F` (some centres undefined) the IC50 was 120 µg/mL (≈ 334 µM).

Tested on: Salmonella typhimurium
Experiment: Mutagenic activity in Salmonella typhimurium TA1537 at 0.312 to 5 mg/plate measured after incubation of upside down for 48 hrs in absence of liver S9 mixture
Assay type: toxicity, organism-based
Conditions: salmonella enterica subsp. enterica serovar typhimurium
Method in brief: as §1
In the case of `CCC(C)COC(=O)Nc1nc(=O)n([C@@H]2O[C@H](C)[C@@H](O)[C@H]2O)cc1F` (some centres undefined), the Activity is reported as “Non-toxic”.

Tested on: Salmonella typhimurium
Experiment: Mutagenic activity in Salmonella typhimurium TA98 at 0.312 to 5 mg/plate preincubated for 20 mins before addition in absence of liver S9 mixture
Assay type: toxicity, organism-based
Conditions: salmonella enterica subsp. enterica serovar typhimurium
Method in brief: as §2
For `CCC(C)COC(=O)Nc1nc(=O)n([C@@H]2O[C@H](C)[C@@H](O)[C@H]2O)cc1F` (some centres undefined), the Activity was “Non-toxic”.

Tested on: Salmonella typhimurium
Experiment: Mutagenic activity in Salmonella typhimurium TA102 at 0.312 to 5 mg/plate measured after incubation of upside down for 48 hrs in absence of liver S9 mixture
Assay type: toxicity, organism-based
Conditions: salmonella enterica subsp. enterica serovar typhimurium
Method in brief: as §1
For `CCC(C)COC(=O)Nc1nc(=O)n([C@@H]2O[C@H](C)[C@@H](O)[C@H]2O)cc1F` (some centres undefined), the Activity was “Non-toxic”.

Tested on: Salmonella typhimurium
Experiment: Mutagenic activity in Salmonella typhimurium TA100 at 0.312 to 5 mg/plate preincubated for 20 mins before addition in absence of liver S9 mixture
Assay type: toxicity, organism-based
Conditions: salmonella enterica subsp. enterica serovar typhimurium
Method in brief: as §2
With `CCC(C)COC(=O)Nc1nc(=O)n([C@@H]2O[C@H](C)[C@@H](O)[C@H]2O)cc1F` (some centres undefined) the Activity was “Non-toxic”.

Tested on: Salmonella typhimurium
Experiment: Mutagenic activity in Salmonella typhimurium TA1537 at 0.312 to 5 mg/plate measured after incubation of upside down for 48 hrs in presence of liver S9 mixture
Assay type: toxicity, organism-based
Conditions: salmonella enterica subsp. enterica serovar typhimurium, s9, 48 h
Method in brief: as §1
In the case of `CCC(C)COC(=O)Nc1nc(=O)n([C@@H]2O[C@H](C)[C@@H](O)[C@H]2O)cc1F` (some centres undefined), the Activity is reported as “Non-toxic”.

Tested on: Salmonella typhimurium
Experiment: Mutagenic activity in Salmonella typhimurium TA1535 at 0.312 to 5 mg/plate preincubated for 20 mins before addition in presence of liver S9 mixture
Assay type: toxicity, organism-based
Conditions: salmonella enterica subsp. enterica serovar typhimurium
Method in brief: as §2
For `CCC(C)COC(=O)Nc1nc(=O)n([C@@H]2O[C@H](C)[C@@H](O)[C@H]2O)cc1F` (some centres undefined), the Activity was “Non-toxic”.

Tested on: Salmonella typhimurium
Experiment: Mutagenic activity in Salmonella typhimurium TA1537 at 0.312 to 5 mg/plate preincubated for 20 mins before addition in presence of liver S9 mixture
Assay type: toxicity, organism-based
Conditions: salmonella enterica subsp. enterica serovar typhimurium
Method in brief: as §2
With `CCC(C)COC(=O)Nc1nc(=O)n([C@@H]2O[C@H](C)[C@@H](O)[C@H]2O)cc1F` (some centres undefined) the Activity was “Non-toxic”.

Tested on: Salmonella typhimurium
Experiment: Mutagenic activity in Salmonella typhimurium TA98 at 0.312 to 5 mg/plate measured after incubation of upside down for 48 hrs in absence of liver S9 mixture
Assay type: toxicity, organism-based
Conditions: salmonella enterica subsp. enterica serovar typhimurium
Method in brief: as §1
In the case of `CCC(C)COC(=O)Nc1nc(=O)n([C@@H]2O[C@H](C)[C@@H](O)[C@H]2O)cc1F` (some centres undefined), the Activity is reported as “Non-toxic”.

Tested on: not listed separately
Experiment: Cytotoxicity against human PZ-HPV-7 cells after 3 days MTT assay
Assay type: functional, cell-based
Conditions: 72 h
Method in brief: as §3
For `CCC(C)COC(=O)Nc1nc(=O)n([C@@H]2O[C@H](C)[C@@H](O)[C@H]2O)cc1F` (some centres undefined), the IC50 was 250 µg/mL (≈ 696 µM).

Tested on: Salmonella typhimurium
Experiment: Mutagenic activity in Salmonella typhimurium TA1537 at 0.312 to 5 mg/plate preincubated for 20 mins before addition in absence of liver S9 mixture
Assay type: toxicity, organism-based
Conditions: salmonella enterica subsp. enterica serovar typhimurium
Method in brief: as §2
With `CCC(C)COC(=O)Nc1nc(=O)n([C@@H]2O[C@H](C)[C@@H](O)[C@H]2O)cc1F` (some centres undefined) the Activity was “Non-toxic”.

Tested on: Salmonella typhimurium
Experiment: Mutagenic activity in Salmonella typhimurium TA102 at 0.312 to 5 mg/plate preincubated for 20 mins before addition in presence of liver S9 mixture
Assay type: toxicity, organism-based
Conditions: salmonella enterica subsp. enterica serovar typhimurium
Method in brief: as §2
For `CCC(C)COC(=O)Nc1nc(=O)n([C@@H]2O[C@H](C)[C@@H](O)[C@H]2O)cc1F` (some centres undefined), the Activity was “Non-toxic”.

Tested on: Salmonella typhimurium
Experiment: Mutagenic activity in Salmonella typhimurium TA102 at 0.312 to 5 mg/plate preincubated for 20 mins before addition in absence of liver S9 mixture
Assay type: toxicity, organism-based
Conditions: salmonella enterica subsp. enterica serovar typhimurium
Method in brief: as §2
With `CCC(C)COC(=O)Nc1nc(=O)n([C@@H]2O[C@H](C)[C@@H](O)[C@H]2O)cc1F` (some centres undefined) the Activity was “Non-toxic”.

Tested on: HeLa
Experiment: Cytotoxicity against human HeLa cells after 3 days MTT assay
Assay type: functional, cell-based
Conditions: 72 h
Method in brief: as §3
In the case of `CCC(C)COC(=O)Nc1nc(=O)n([C@@H]2O[C@H](C)[C@@H](O)[C@H]2O)cc1F` (some centres undefined), the IC50 is reported as 0.09 µg/mL (≈ 0.25 µM).

Tested on: Salmonella typhimurium
Experiment: Mutagenic activity in Salmonella typhimurium TA1535 at 0.312 to 5 mg/plate measured after incubation of upside down for 48 hrs in presence of liver S9 mixture
Assay type: toxicity, organism-based
Conditions: salmonella enterica subsp. enterica serovar typhimurium, s9, 48 h
Method in brief: as §1
In the case of `CCC(C)COC(=O)Nc1nc(=O)n([C@@H]2O[C@H](C)[C@@H](O)[C@H]2O)cc1F` (some centres undefined), the Activity is reported as “Non-toxic”.

Tested on: Salmonella typhimurium
Experiment: Mutagenic activity in Salmonella typhimurium TA98 at 0.312 to 5 mg/plate measured after incubation of upside down for 48 hrs in presence of liver S9 mixture
Assay type: toxicity, organism-based
Conditions: salmonella enterica subsp. enterica serovar typhimurium, s9, 48 h
Method in brief: as §1
For `CCC(C)COC(=O)Nc1nc(=O)n([C@@H]2O[C@H](C)[C@@H](O)[C@H]2O)cc1F` (some centres undefined), the Activity was “Non-toxic”.

Tested on: Salmonella typhimurium
Experiment: Mutagenic activity in Salmonella typhimurium TA98 at 0.312 to 5 mg/plate preincubated for 20 mins before addition in presence of liver S9 mixture
Assay type: toxicity, organism-based
Conditions: salmonella enterica subsp. enterica serovar typhimurium
Method in brief: as §2
With `CCC(C)COC(=O)Nc1nc(=O)n([C@@H]2O[C@H](C)[C@@H](O)[C@H]2O)cc1F` (some centres undefined) the Activity was “Non-toxic”.

Tested on: Salmonella typhimurium
Experiment: Mutagenic activity in Salmonella typhimurium TA100 at 0.312 to 5 mg/plate preincubated for 20 mins before addition in presence of liver S9 mixture
Assay type: toxicity, organism-based
Conditions: salmonella enterica subsp. enterica serovar typhimurium
Method in brief: as §2
In the case of `CCC(C)COC(=O)Nc1nc(=O)n([C@@H]2O[C@H](C)[C@@H](O)[C@H]2O)cc1F` (some centres undefined), the Activity is reported as “Non-toxic”.

Tested on: Salmonella typhimurium
Experiment: Mutagenic activity in Salmonella typhimurium TA100 at 0.312 to 5 mg/plate measured after incubation of upside down for 48 hrs in presence of liver S9 mixture
Assay type: toxicity, organism-based
Conditions: salmonella enterica subsp. enterica serovar typhimurium, s9, 48 h
Method in brief: as §1
For `CCC(C)COC(=O)Nc1nc(=O)n([C@@H]2O[C@H](C)[C@@H](O)[C@H]2O)cc1F` (some centres undefined), the Activity was “Non-toxic”.

Tested on: NCI-H69
Experiment: Cytotoxicity against human NCI-H69 cells after 3 days MTT assay
Assay type: functional, cell-based
Conditions: NCI-H69, 72 h
Method in brief: as §3
With `CCC(C)COC(=O)Nc1nc(=O)n([C@@H]2O[C@H](C)[C@@H](O)[C@H]2O)cc1F` (some centres undefined) the IC50 was 370 µg/mL (≈ 1030 µM).

Tested on: Salmonella typhimurium
Experiment: Mutagenic activity in Salmonella typhimurium TA1535 at 0.312 to 5 mg/plate measured after incubation of upside down for 48 hrs in absence of liver S9 mixture
Assay type: toxicity, organism-based
Conditions: salmonella enterica subsp. enterica serovar typhimurium
Method in brief: as §1
For `CCC(C)COC(=O)Nc1nc(=O)n([C@@H]2O[C@H](C)[C@@H](O)[C@H]2O)cc1F` (some centres undefined), the Activity was “Non-toxic”.
